# Bioassay records from PubChem.
# An excerpt weighted towards active compounds, which were near 1.6% of everything screened.
# VLA-4 inh: inhibition in a human VLA-4 binding assay | P13612 | VLA-4 expressing cells, ligand binding flow cytometry | inhibition, % (about 7 µM as worked out from the volumes in the protocol) | 0.2% of 330,000 active | AID 2557; in the data active means inhibition above about 50%
# NR2E3 ag-1: agonists of human NR2E3 nuclear receptor. CHO-S Gal4-NCOR/VP16-NR2E3 two-hybrid, luciferase. inhibition of corepressor binding, % at 3.98 µM. AID 602229. 0.35% of 360,000 active;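 active means inhibition above the mean of all tested compounds plus 3 SD, cut at about 70% in these data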;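 further: 0% = DMSO with NR2E3 transfected cells and 100% = cells lacking NR2E3 construct; higher means lower luciferase signal from less NR2E3 corepressor binding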
# Target sequence (Q9Y5X4 whole entry, looked up, the tested form may be a part): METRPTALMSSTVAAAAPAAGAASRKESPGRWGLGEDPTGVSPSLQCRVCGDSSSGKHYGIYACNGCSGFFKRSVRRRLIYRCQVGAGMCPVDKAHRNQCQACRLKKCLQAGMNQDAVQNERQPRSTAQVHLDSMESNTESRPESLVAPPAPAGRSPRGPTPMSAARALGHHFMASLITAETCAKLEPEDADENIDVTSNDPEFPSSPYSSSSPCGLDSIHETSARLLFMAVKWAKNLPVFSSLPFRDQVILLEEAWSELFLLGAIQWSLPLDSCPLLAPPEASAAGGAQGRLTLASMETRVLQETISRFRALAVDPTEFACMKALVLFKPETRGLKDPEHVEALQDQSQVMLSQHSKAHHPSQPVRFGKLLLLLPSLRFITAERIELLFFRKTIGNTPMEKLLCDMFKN
# NR2E3 ag-2: NR2E3 (human) agonism; Q9Y5X4; GST-NR2E3/biotin-RetCOR TR-FRET, 1536-well; 0.12% of 320,000 active; AID 2300; inhibition of corepressor binding, % at 4.78 µM;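 active means percent inhibition above the cutoff of mean plus 3 SD of all tested compounds, set per screening campaign, cut at about 20% in these data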;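 further: 0% = DMSO wells and 100% = biotin wells as full block of FRET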
#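 Format: 1536-well format; test system: GST-NR2E3 and biotin-RetCOR proteins; read-out basis: percent inhibition of TR-FRET ratio; timing: 5 h incubation at 4 °C; detection: time-resolved FRET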
# NR1D1 modulator: modulators of human Rev-erb alpha DNA binding; AID 1259318; activity, % at 10 µM; 0.79% of 370,000 active; Rev-erbα–FITC-DNA binding, fluorescence polarization, 90 min;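 active means activity above about 14%, limit read from the data; passing the limit was not always enough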;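 further: 0% = DMSO wells with 35 nM protein and 100% = DMSO wells with 750 nM protein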
# PG9 binder: binds the HIV-1 gp120 antibody PG9 | TR-FRET gp120-PG9 antibody binding | inhibition, % at 6.7 µM | 0.43% of 360,000 active | AID 624416; in the data active means inhibition above about 8.5%
# VLA-4 allo CP: confirmation of allosteric modulators of human VLA-4 integrin; inhibition, % at 6.7 µM; U937 cells, HUTS-21 LIBS mAb binding, flow cytometry; LDV ligand present at threefold Kd; shares compounds with VLA-4 inh; 2% of 1,300 active; in the data active means inhibition above about 40%;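 further: 0% = ligand without compound and 100% = no ligand background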
# Active calls of the source: *; nt = not tested or not shown.
SMILES,VLA-4 inh,NR2E3 ag-1,NR2E3 ag-2,NR1D1 modulator,PG9 binder,VLA-4 allo CP
CCOc1ccc(-c2nnc3ccc(SCC(=O)N4CCCCC4)nn23)cc1,18.4,-25.5,3.6,-5.5,-0.6,-1.4
CCOCCn1c(=NC(=O)c2ccc(S(=O)(=O)N3CCOCC3)cc2)sc2cc(S(N)(=O)=O)ccc21,-0.7,-34.0,5.0,6.6,-1.1,nt
CC1Cc2ccccc2N1C(=O)COC(=O)c1ccc(O)cc1 (centres undefined),4.9,20.1,0.1,0.3,2.6,nt
O=C(Nc1ccc(Cl)cc1)OCc1cncs1,0.9,-58.1,4.2,-3.1,2.6,-9.5
COc1cc2c(cc1OC)C(c1ccc3c(c1)OCO3)CC(=O)N2 (centres undefined),1.2,-15.8,1.6,4.7,nt,nt
COc1cc(OC)cc(C(=O)Nc2ccc(-c3nc4ccccc4o3)cc2)c1,4.0,-32.1,0.4,4.7,-1.2,nt
Cc1[nH]c(=O)[nH]c1C(=O)CCCCC(=O)O,-2.2,22.5,-42.4,1.7,-1.6,nt
Cc1nnc(NC(=O)CSc2ccc3nnc(-c4cccnc4)n3n2)s1,54.5*,nt,4.4,nt,nt,3.3
CC(NC(C)c1ccccc1Cl)C(=O)Nc1cccc(S(=O)(=O)N2CCCCC2)c1 (centres undefined),1.9,-27.3,0.2,-2.6,0.8,nt
COC(=O)[C@]12C[C@H](CC(=O)N3CCCC3)C(=O)N(CCC3=CCCCC3)C1=C[C@H](C(C)(C)C)O[C@@H]2C,nt,nt,nt,-3.2,-0.2,nt
CCCCCCOc1ccc(N2C(=O)CC(N3CCC(C(=O)OCC)CC3)C2=O)cc1 (centres undefined),-9.9,2.1,2.2,-2.6,-0.9,-3.5
COc1ccc(-c2csc(Nc3ncccc3C)n2)cc1,92.2*,-221.7,3.5,4.9,-0.6,-0.9
COc1ccc(C(=O)NC2CC(C)(C)NC(C)(C)C2)cc1S(=O)(=O)N1CCOCC1,nt,-9.0,nt,-3.4,0.0,nt
Nn1c(SCC(=O)Nc2nccs2)nnc1-c1cc(-c2ccc(Cl)cc2)n[nH]1,nt,nt,nt,4.2,nt,nt
COC(=O)[C@]12C[C@H](CC(=O)NCC3CCCCC3)C(=O)N(Cc3ccco3)C1=C[C@H](C1CCCC1)O[C@@H]2C,nt,nt,nt,-2.4,nt,nt
COc1cccc(-n2c(Cc3cc(=O)[nH]c(=O)[nH]3)nnc2SCC(=O)N2CCC(C)CC2)c1,17.3,-8.8,3.8,-2.1,-2.1,4.7
CCc1cc2c(SCC(=O)c3ccccc3)ncnc2s1,-7.5,-129.6,1.9,1.9,0.8,nt
COc1cccc(-c2cc(C(=O)N3CCN(Cc4ccc5c(c4)OCO5)CC3)on2)c1,55.4*,4.4,-5.2,2.6,-1.0,19.0
CCCc1nc2ccccc2c(=O)n1CC(=O)c1ccccc1,29.2,-0.3,-0.1,-2.0,-2.5,nt
CCOC(=O)C1CCN(C2CC(=O)N(c3ccc(OCC)cc3)C2=O)CC1 (centres undefined),-10.6,-9.9,0.0,-2.8,-1.6,-5.8
CC1CCN(C(=O)CSc2nnc(Cc3cc(=O)[nH]c(=O)[nH]3)n2-c2ccc(Cl)cc2)CC1,-59.4,-6.9,2.0,6.3,2.1,10.9
Cc1ccnc2nc(C(=O)OCC(=O)NC3CCCC(C)C3C)nn12 (centres undefined),-1.9,8.5,4.2,-0.8,-2.1,nt
O=C(CSc1ccc2nnc(-c3cccnc3)n2n1)NCC1CCCO1 (centres undefined),-20.2,-10.1,2.7,-2.2,2.4,1.6
CC[C@@H]1C=C(C(=O)O)[C@H](c2ccc(OC)c(OC)c2)N1S(=O)(=O)c1ccc(C)cc1,28.1,-32.4,nt,-2.2,0.3,0.6
CC/C=C(\C(=O)N[C@@H]1C(=O)N2C(C(=O)OCOC(=O)C(C)(C)C)=C(COC(N)=O)CS[C@H]12)c1csc(N)n1,nt,nt,nt,-4.5,nt,nt
SMILES,VLA-4 inh,NR2E3 ag-1,NR2E3 ag-2,NR1D1 modulator,PG9 binder,VLA-4 allo CP
N#CC1=C(S)N=C(N)C(c2nc(-c3ccccc3)cs2)C12CCCC2 (centres undefined),91.3*,-21.4,4.8,-2.5,1.4,-1.6
[O-][n+]1ccccc1SSc1cccc[n+]1[O-],nt,nt,nt,-0.5,nt,nt
Cc1ccccc1Nc1nc(N)nc(CSc2ccc(F)cc2)n1,8.2,-160.2,2.8,-2.8,-0.7,nt
O=C(COc1ccccc1)Nc1ccccc1C(=O)NCc1ccco1,57.6*,-19.8,1.4,-5.4,0.5,-0.1
CCC(C)C(NC(=O)c1ccc(Cl)cc1)C(=O)O (centres undefined),93.2*,3.3,4.7,-0.7,0.3,3.3
COc1ccc(NC(=O)Nc2nnc(Cc3ccc(F)cc3)s2)cc1,-65.0,-38.3,nt,2.8,-0.4,nt
CC(=O)Nc1nc(COc2ccc3ccccc3c2)cs1,56.2*,-63.7,6.5,2.2,1.5,5.4
CN(C(=O)COC(=O)c1ccc2c(c1)OCO2)C1CCS(=O)(=O)C1 (centres undefined),93.0*,5.0,0.4,-4.5,0.1,0.0
COc1ccccc1Nc1nc2ccc(C)cc2cc1C#N,107.8*,-5.5,1.6,8.4,0.8,-0.2
COc1cccc(C2CC(=O)Nc3cc(OC)c(OC)c(OC)c32)c1OC (centres undefined),2.1,-23.0,0.1,6.6,-1.2,-0.8
CC(C)(C)c1ccc(NS(=O)(=O)c2ccc(N)cc2)cc1,-0.3,-9.1,-2.2,-3.3,0.4,4.4
Cc1ccccc1NC(=O)c1cccc2c1-c1ccccc1C2=O,nt,nt,nt,2.9,nt,nt
CCC(CC)NC(=O)Nc1ccc(F)c(Cl)c1,64.1*,16.9,3.4,-4.0,-0.8,7.0
Cc1cc(C)cc(N(CC(=O)N2CCc3ccccc32)S(=O)(=O)c2c(C)noc2C)c1,17.5,10.9,0.5,-1.0,-1.4,-3.0
O=C(Nc1cccnc1Cl)c1cc(-c2cccc(O)c2)on1,3.3,-4.1,-16.5,-18.6,-1.1,nt
CCOC(=O)/C(C#N)=C/c1cc(C)n(-c2ccccc2)c1C,0.9,6.6,2.6,3.6,0.1,nt
CCSc1n[nH]c2nc3c(c(=O)n12)C1(CCCC1)Cc1ccccc1-3,23.1,-1.9,1.9,-10.6,1.4,nt
Cc1ccc(C(=C2C3C=CC2C2C(=O)NC(=O)C32)c2ccc(C)cc2)cc1 (centres undefined),55.8*,-18.0,3.4,nt,nt,6.5
CCC(=O)NNc1ncnc2ccccc12,9.8,0.6,3.5,1.1,-2.4,nt
Cc1[nH]c2ccccc2c1CC#N,0.4,-15.0,0.5,-10.0,-0.9,nt
COCCCN(CC(=O)NCc1ccccc1)S(=O)(=O)c1ccc(C)cc1,13.3,-12.8,-2.4,1.9,-0.2,4.0
COc1ccc(/C(O)=C2/C(=O)C(=O)N(CC3CCCO3)C2c2cccc(OC)c2)cc1 (centres undefined),-3.2,-7.6,12.9,-0.9,1.6,nt
